Results: ChEMBL document CHEMBL2057168, “(1aR,5aR)1a,3,5,5a-Tetrahydro-1H-2,3-diaza-cyclopropa[a]pentalene-4-carboxylic acid (MK-1903): a potent GPR109a agonist that lowers free fatty acids in humans” (J Med Chem, 2012)
Each block holds one molecule with its values, some of them ahead of it. The source made the active and inactive calls. The calls are words filed in the database; no cut-off is given here.

How the values were obtained:
[1] = target: Hydroxycarboxylic acid receptor 3 (Homo sapiens) (UniProt P49019); assay: Agonist activity at human GPR109b assessed as decrease in forskolin-stimulated cAMP production by HTRF assay; assay type: functional
Sequence of Hydroxycarboxylic acid receptor 3 (Homo sapiens) (P49019 whole entry): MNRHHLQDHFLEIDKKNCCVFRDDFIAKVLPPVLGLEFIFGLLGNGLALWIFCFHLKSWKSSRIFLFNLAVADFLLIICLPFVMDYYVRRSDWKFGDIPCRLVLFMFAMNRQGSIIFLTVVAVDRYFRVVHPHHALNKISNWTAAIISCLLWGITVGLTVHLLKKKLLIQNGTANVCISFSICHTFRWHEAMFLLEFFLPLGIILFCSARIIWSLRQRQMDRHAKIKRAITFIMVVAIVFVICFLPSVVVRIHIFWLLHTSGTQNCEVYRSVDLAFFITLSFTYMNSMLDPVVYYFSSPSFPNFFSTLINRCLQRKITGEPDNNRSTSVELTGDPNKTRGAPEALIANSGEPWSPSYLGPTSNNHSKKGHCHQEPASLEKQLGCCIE

Mus musculus [2] = assay: Toxicity in C57/Bl6 mouse assessed as increase in cutaneous blood flow in ear at 100 mg/kg, ip after 5 mins relative to vehicle treated control by laser doppler flowmetry; assay type: organism-based; parameters: dose 100 mg/kg, route intraperitoneal; conditions: in vivo
Method in brief: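 Male C57/Bl6 mice (8–10 weeks, ~25 g) anesthetized with Nembutal ip (80 mg/10 mL/kg). Ear perfusion recorded by laser Doppler imaging: 3 min baseline, then vehicle (PBS, 40% HPBCD or 0.5% methylcellulose) or compound given ip at 5 mL/kg through a preinserted syringe, with readings for ~15 min. Expressed as % change of perfusion over baseline.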

Rattus norvegicus [3] = assay: Antidyslipedic activity in fasted Sprague-Dawley rat assessed as decrease in free fatty acid level at 0.001 mg/kg, po by NEFA C-free fatty acid assay; assay type: functional, organism-based; parameters: dose 0.001 mg/kg
Method in brief: (§1)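 Male Sprague-Dawley rats fasted, compound by oral gavage, serial plasma sampling after dosing for free fatty acids over a time course; vehicle-dosed control group.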

Cytochrome P450 2D6 = Cytochrome P450 2D6 (Homo sapiens, UniProt P10635); assay: Activity at CYP2D6; assay type: ADME
Sequence of Cytochrome P450 2D6 (P10635 whole entry): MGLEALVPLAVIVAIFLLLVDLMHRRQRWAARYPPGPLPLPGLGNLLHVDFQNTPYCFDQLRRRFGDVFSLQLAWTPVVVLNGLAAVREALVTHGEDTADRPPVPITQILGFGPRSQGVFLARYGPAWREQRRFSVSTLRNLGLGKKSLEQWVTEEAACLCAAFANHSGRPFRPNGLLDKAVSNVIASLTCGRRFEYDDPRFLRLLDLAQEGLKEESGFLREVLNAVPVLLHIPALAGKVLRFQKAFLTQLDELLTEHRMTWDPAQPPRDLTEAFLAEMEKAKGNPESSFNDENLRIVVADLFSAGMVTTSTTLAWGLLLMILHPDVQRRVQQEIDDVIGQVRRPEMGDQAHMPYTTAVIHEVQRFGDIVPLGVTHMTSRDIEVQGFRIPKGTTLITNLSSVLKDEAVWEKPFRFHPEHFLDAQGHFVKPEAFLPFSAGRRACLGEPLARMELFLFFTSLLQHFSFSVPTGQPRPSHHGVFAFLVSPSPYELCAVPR

Cytochrome P450 2C8 = target: T1, Cytochrome P450 2C8 (Homo sapiens, UniProt P10632); assay: Activity at CYP2C8; assay type: ADME
T1 sequence (P10632 whole entry): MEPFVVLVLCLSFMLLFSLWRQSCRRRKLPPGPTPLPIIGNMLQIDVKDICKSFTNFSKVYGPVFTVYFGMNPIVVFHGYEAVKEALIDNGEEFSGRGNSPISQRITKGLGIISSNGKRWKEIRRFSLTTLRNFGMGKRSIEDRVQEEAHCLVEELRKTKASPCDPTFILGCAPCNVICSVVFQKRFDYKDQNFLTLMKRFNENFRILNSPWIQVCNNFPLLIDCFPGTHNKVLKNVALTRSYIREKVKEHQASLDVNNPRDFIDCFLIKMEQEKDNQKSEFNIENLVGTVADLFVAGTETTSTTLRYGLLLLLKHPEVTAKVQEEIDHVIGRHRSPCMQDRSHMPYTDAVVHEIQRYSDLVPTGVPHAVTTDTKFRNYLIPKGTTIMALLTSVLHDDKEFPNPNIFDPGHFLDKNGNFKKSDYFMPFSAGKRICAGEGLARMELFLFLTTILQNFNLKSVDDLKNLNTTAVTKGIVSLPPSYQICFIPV

Cytochrome P450 2C9 = Cytochrome P450 2C9 (Homo sapiens, UniProt P11712); assay: Activity at CYP2C9; assay type: ADME
Sequence of Cytochrome P450 2C9 (P11712 whole entry): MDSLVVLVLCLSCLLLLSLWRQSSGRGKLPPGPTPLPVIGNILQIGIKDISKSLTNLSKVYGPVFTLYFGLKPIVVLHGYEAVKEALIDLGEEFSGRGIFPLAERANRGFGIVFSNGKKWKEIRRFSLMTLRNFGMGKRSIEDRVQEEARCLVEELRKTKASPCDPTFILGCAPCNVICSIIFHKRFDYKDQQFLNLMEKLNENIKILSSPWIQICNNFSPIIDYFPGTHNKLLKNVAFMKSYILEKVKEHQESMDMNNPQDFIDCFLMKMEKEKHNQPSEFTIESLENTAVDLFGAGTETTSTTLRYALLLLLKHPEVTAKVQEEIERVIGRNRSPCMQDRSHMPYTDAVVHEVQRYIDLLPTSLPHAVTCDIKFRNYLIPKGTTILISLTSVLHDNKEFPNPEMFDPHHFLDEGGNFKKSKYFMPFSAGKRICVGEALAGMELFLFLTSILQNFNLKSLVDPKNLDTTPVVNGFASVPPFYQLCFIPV

Cytochrome P450 3A4 = Cytochrome P450 3A4 (Homo sapiens, UniProt P08684); assay: Activity at CYP3A4; assay type: ADME
Sequence of Cytochrome P450 3A4 (P08684 whole entry): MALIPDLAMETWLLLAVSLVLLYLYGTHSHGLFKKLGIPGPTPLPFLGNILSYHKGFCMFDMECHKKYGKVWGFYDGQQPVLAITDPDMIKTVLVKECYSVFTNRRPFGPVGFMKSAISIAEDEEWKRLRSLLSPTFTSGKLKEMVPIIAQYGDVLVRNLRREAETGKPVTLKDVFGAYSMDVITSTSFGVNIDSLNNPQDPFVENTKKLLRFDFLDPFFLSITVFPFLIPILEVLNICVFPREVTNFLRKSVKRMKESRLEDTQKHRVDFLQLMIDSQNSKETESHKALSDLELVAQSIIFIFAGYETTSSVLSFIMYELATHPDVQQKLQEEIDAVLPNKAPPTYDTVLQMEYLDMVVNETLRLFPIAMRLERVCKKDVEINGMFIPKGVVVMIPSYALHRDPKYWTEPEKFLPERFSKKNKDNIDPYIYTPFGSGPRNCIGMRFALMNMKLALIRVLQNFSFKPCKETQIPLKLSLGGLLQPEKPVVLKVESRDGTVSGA

Rattus norvegicus [4] = assay: Antidyslipedic activity in fasted Sprague-Dawley rat assessed as decrease in free fatty acid level at 0.01 to 100 mg/kg, po by NEFA C-free fatty acid assay; assay type: functional; parameters: scale not given: the % may be the effect or the level left; conditions: dose mg/kg 0.01-100; method in brief: as §1
Rattus norvegicus [5] = assay: Antidyslipedic activity in fasted Sprague-Dawley rat assessed as decrease in free fatty acid level at 0.1 to 30 mg/kg, po by NEFA C-free fatty acid assay; assay type: functional; parameters: scale not given: the % may be the effect or the level left; conditions: dose mg/kg 0.1-30; method in brief: as §1
[6] = Blood clearance in mouse; assay type: ADME, organism-based; conditions: whole blood
Method in brief: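 Pharmacokinetics across species; for mice, clearance determined in blood rather than plasma following dosing.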

[7] = Volume of distribution in mouse; assay type: ADME, organism-based; conditions: in vivo
[8] = Terminal half life in mouse; assay type: ADME, organism-based; conditions: in vivo, read-out: beta t1/2 (converted)
Mus musculus [9] = assay: Dose normalized Cmax in po dosed mouse; assay type: ADME, organism-based; conditions: in vivo
Mus musculus [10] = assay: Dose normalized AUC in po dosed mouse; assay type: ADME, organism-based; conditions: in vivo
[11] = Oral bioavailability in mouse; assay type: ADME, organism-based; conditions: in vivo
[12] = Plasma clearance in Sprague-Dawley rat at 2 mg/kg, iv; assay type: ADME, organism-based; parameters: dose 2 mg/kg, route intravenous
Method in brief: (§2)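 Male Sprague-Dawley rats were dosed at 10 mg/kg po or 2 mg/kg iv in 80% PEG400/20% phosphate-buffered saline, fasted overnight before the oral dose. Jugular blood was sampled serially from 0.25 to 21 h over 24 h, and heparinized plasma was prepared. Drug was assayed by HPLC/MS/MS (quantitation range 1–2000 ng/mL).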

[13] = Volume of distribution in Sprague-Dawley rat at 2 mg/kg, iv; assay type: ADME, organism-based; parameters: dose 2 mg/kg, route intravenous; conditions: in vivo
Method in brief: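 Male Sprague–Dawley rats dosed iv at 2 mg/kg in 80% PEG400/20% phosphate buffered saline. Jugular vein blood was serially sampled over 24 h, and plasma was prepared from sodium heparin blood. Plasma was analysed by HPLC/MS/MS (LLOQ 1 ng/mL, ULOQ 2000 ng/mL).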

[14] = Terminal half life in Sprague-Dawley rat at 2 mg/kg, iv; assay type: ADME, organism-based; parameters: dose 2 mg/kg, route intravenous; conditions: in vivo, read-out: beta t1/2 (converted); method in brief: as §2
Rattus norvegicus [15] = assay: Dose normalized Cmax in Sprague-Dawley rat at 10 mg/kg, po; assay type: ADME, organism-based; parameters: dose 10 mg/kg, route oral; conditions: in vivo; method in brief: as §2
Rattus norvegicus [16] = assay: Dose normalized AUC in Sprague-Dawley rat at 10 mg/kg, po; assay type: ADME, organism-based; parameters: dose 10 mg/kg, route oral; conditions: in vivo; method in brief: as §2
[17] = Oral bioavailability in Sprague-Dawley rat at 10 mg/kg; assay type: ADME, organism-based; conditions: in vivo; method in brief: as §2
[18] = Plasma clearance in dog; assay type: ADME, organism-based, Canis lupus familiaris
[19] = Volume of distribution in dog; assay type: ADME, organism-based, Canis lupus familiaris; conditions: in vivo
[20] = Terminal half life in dog; assay type: ADME, organism-based, Canis lupus familiaris; conditions: in vivo, read-out: beta t1/2 (converted)
Canis familiaris [21] = assay: Dose normalized Cmax in po dosed dog; assay type: ADME, organism-based, Canis lupus familiaris; conditions: in vivo
Canis familiaris [22] = assay: Dose normalized AUC in po dosed dog; assay type: ADME, organism-based, Canis lupus familiaris; conditions: in vivo
[23] = Oral bioavailability in dog; assay type: ADME, organism-based, Canis lupus familiaris; conditions: in vivo

- Activity [1]: inactive
Structure (SMILES): CC(C)CC[C@@H]1[C@@H]2Cc3c(C(=O)O)n[nH]c3[C@H]12 (racemic)

- Activity [1]: inactive
Structure (SMILES): C[C@H]1[C@@H]2Cc3c(C(=O)O)n[nH]c3[C@H]12 (racemic)

- Activity [1]: inactive
Structure (SMILES): CCC[C@@H]1[C@@H]2Cc3c(C(=O)O)n[nH]c3[C@H]12 (racemic)

- Activity [1]: inactive
Structure (SMILES): CSC[C@H]1[C@@H]2Cc3c(C(=O)O)n[nH]c3[C@H]12 (racemic)

- Activity [1]: inactive
Structure (SMILES): CCCCC[C@H]1[C@@H]2Cc3c(C(=O)O)n[nH]c3[C@H]12 (racemic)

- Activity [1]: inactive
Structure (SMILES): C[C@H]1[C@H]2Cc3c(C(=O)O)n[nH]c3[C@@H]12

- Activity [1]: inactive
Structure (SMILES): CCCC[C@H]1[C@@H]2Cc3c(C(=O)O)n[nH]c3[C@H]12 (racemic)

- Activity [1]: inactive
Structure (SMILES): CC[C@@H]1[C@@H]2Cc3c(C(=O)O)n[nH]c3[C@H]12 (racemic; form 1)

- Activity [1]: inactive
Structure (SMILES): CCC[C@H]1[C@@H]2Cc3c(C(=O)O)n[nH]c3[C@H]12 (racemic)

- Activity [1]: inactive
Structure (SMILES): C[C@H]1[C@@H]2Cc3c(C(=O)O)n[nH]c3[C@H]12

- Activity [1]: inactive
Structure (SMILES): O=C(O)c1cccnc1 [NIACIN]
- Activity (Mus musculus [2]): 60%

- Activity [1]: inactive
Structure (SMILES): C[C@@H]1[C@@H]2Cc3c(C(=O)O)n[nH]c3[C@H]12 (racemic)

- Activity [1]: inactive
Structure (SMILES): CCOC[C@@H]1[C@@H]2Cc3c(C(=O)O)n[nH]c3[C@H]12 (racemic)

- Activity [1]: inactive
Structure (SMILES): CC(C)C[C@H]1[C@@H]2Cc3c(C(=O)O)n[nH]c3[C@@H]21 (racemic)

- Activity [1]: inactive
Structure (SMILES): C=C[C@H]1[C@@H]2Cc3c(C(=O)O)n[nH]c3[C@H]12 (racemic)

- Activity [1]: inactive
Structure (SMILES): COC[C@@H]1[C@@H]2Cc3c(C(=O)O)n[nH]c3[C@H]12 (racemic)

- Activity [1]: inactive
Structure (SMILES): C[C@@H]1[C@@H]2Cc3c(C(=O)O)n[nH]c3[C@H]12 [listing 1 of 2 here]
- Activity (Rattus norvegicus [3]): inactive

- Activity [1]: inactive
Structure (SMILES): CCOC[C@H]1[C@@H]2Cc3c(C(=O)O)n[nH]c3[C@H]12 (racemic)

- Activity [1]: inactive
Structure (SMILES): O=C(O)c1n[nH]c2c1CC1CC21 (racemic)

- Activity [1]: inactive
Structure (SMILES): O=C(O)c1n[nH]c2c1C[C@H]1[C@@H](CC3CC3)[C@@H]21 (racemic; form 1)

- Activity [1]: inactive
Structure (SMILES): O=C(O)c1n[nH]c2c1C[C@H]1[C@H](c3ccccc3)[C@@H]21 (racemic)

- Activity [1]: inactive
Structure (SMILES): CC(C)[C@@H]1[C@@H]2Cc3c(C(=O)O)n[nH]c3[C@@H]21 (racemic)

- Activity [1]: inactive
Structure (SMILES): C=C[C@@H]1[C@@H]2Cc3c(C(=O)O)n[nH]c3[C@H]12 (racemic)

- Activity [1]: inactive
Structure (SMILES): CCCCC[C@@H]1[C@@H]2Cc3c(C(=O)O)n[nH]c3[C@H]12 (racemic)

- Activity [1]: inactive
Structure (SMILES): O=C(O)c1n[nH]c2c1C[C@H]1[C@@H](COc3ccccc3)[C@@H]21 (racemic)

- Activity [1]: inactive
Structure (SMILES): COC[C@H]1[C@@H]2Cc3c(C(=O)O)n[nH]c3[C@H]12 (racemic)

- Activity [1]: inactive
Structure (SMILES): CC[C@H]1[C@@H]2Cc3c(C(=O)O)n[nH]c3[C@H]12 (racemic)

- Activity (Cytochrome P450 2D6): Not Active
- Activity (Cytochrome P450 2C8): Not Active
- Activity (Cytochrome P450 2C9): Not Active
- Activity (Cytochrome P450 3A4): Not Active
- clearance [6]: 35 mL/min/kg
- Vd [7]: 0.61 L/kg
- half-life [8]: 0.3 h
- Cmax/dose (Mus musculus [9]): 1.5 µM·kg/mg
- AUC/dose (Mus musculus [10]): 1.4 µM·kg·h/mg
- bioavailability [11]: 51%
- clearance [12]: 17 mL/min/kg
- Vd [13]: 0.53 L/kg
- half-life [14]: 2.4 h
- Cmax/dose (Rattus norvegicus [15]): 5 µM·kg/mg
- AUC/dose (Rattus norvegicus [16]): 5.1 µM·kg·h/mg
- bioavailability [17]: 90%
- clearance [18]: 2.4 mL/min/kg
- Vd [19]: 0.22 L/kg
- half-life [20]: 2.1 h
- Cmax/dose (Canis familiaris [21]): 26 µM·kg/mg
- AUC/dose (Canis familiaris [22]): 44.4 µM·kg·h/mg
- bioavailability [23]: 100%
Structure (SMILES): C[C@@H]1[C@@H]2Cc3c(C(=O)O)n[nH]c3[C@H]12 [listing 2 of 2 here]
- Activity (Rattus norvegicus [4]): 90%
- Activity (Rattus norvegicus [5]): 90%
- Activity (Mus musculus [2]): 30%

- Activity [1]: inactive
Structure (SMILES): O=C(O)c1n[nH]c2c1C[C@H]1[C@@H](CC3CC3)[C@@H]21 (racemic; form 2)

- Activity [1]: inactive
Structure (SMILES): CC[C@@H]1[C@@H]2Cc3c(C(=O)O)n[nH]c3[C@H]12 (racemic; form 2)

- Activity [1]: inactive
Structure (SMILES): CC1(C)C2Cc3c(C(=O)O)n[nH]c3C21 (racemic)

- Activity [1]: inactive
Structure (SMILES): C=CC[C@H]1[C@@H]2Cc3c(C(=O)O)n[nH]c3[C@H]12 (racemic)

- Activity [1]: inactive
Structure (SMILES): C[C@@H]1[C@H]2Cc3c(C(=O)O)n[nH]c3[C@@H]12

- Activity [1]: inactive
Structure (SMILES): CCCC[C@@H]1[C@@H]2Cc3c(C(=O)O)n[nH]c3[C@H]12 (racemic)

- Activity [1]: inactive
Structure (SMILES): C1Cc2[nH]nc(-c3nn[nH]n3)c2C1

- Activity [1]: inactive
Structure (SMILES): O=C(O)c1n[nH]c2c1C[C@H]1[C@H](Cc3ccccc3)[C@@H]21 (racemic)

- Activity [1]: inactive
Structure (SMILES): CC(C)C[C@@H]1[C@@H]2Cc3c(C(=O)O)n[nH]c3[C@H]12 (racemic)

- Activity [1]: inactive
Structure (SMILES): C=CC[C@@H]1[C@@H]2Cc3c(C(=O)O)n[nH]c3[C@H]12 (racemic)

- Activity [1]: inactive
Structure (SMILES): O=C(O)c1n[nH]c2c1C[C@@H]1[C@H]2[C@@H]1C1CC1 (racemic)

- Activity [1]: inactive
Structure (SMILES): CSC[C@@H]1[C@@H]2Cc3c(C(=O)O)n[nH]c3[C@H]12 (racemic)

- Activity [1]: inactive
Structure (SMILES): CC(C)CC[C@H]1[C@@H]2Cc3c(C(=O)O)n[nH]c3[C@H]12 (racemic)
